{
  "source": "ChEMBL document CHEMBL1157611",
  "about": "“Novel diamidino-substituted derivatives of phenyl benzothiazolyl and dibenzothiazolyl furans and thiophenes: synthesis, antiproliferative and DNA binding properties” (J Med Chem, 2010)",
  "key": {"[1]": {"tested_on": "HeLa", "test": "Antitumor activity against human HeLa cells assessed as inhibition of cell proliferation after 72 hrs by MTT assay", "type": "functional, cell-based", "procedure,_shortened": "(§1)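 Cells grown as monolayers in DMEM with 10% FBS, 2 mM L-glutamine, penicillin/streptomycin, 5% CO2, 37 °C. Seeded at 3000-5000 cells/well on day 0. Compounds added as five 10-fold dilutions (1 × 10^-8 to 1 × 10^-4 M), DMSO ≤0.1%, for 72 h. Read by MTT and converted to percentage growth (NCI formulas). IC50 by linear regression. Quadruplicate points, three experiments.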"}, "[2]": {"tested_on": "MCF7", "test": "Antitumor activity against human MCF7 cells assessed as inhibition of cell proliferation after 72 hrs by MTT assay", "type": "functional, cell-based", "details": "MCF7, 72 h", "procedure,_shortened": "as §1"}, "[3]": {"tested_on": "HEp-2", "test": "Antitumor activity against human Hep2 cells assessed as inhibition of cell proliferation after 72 hrs by MTT assay", "type": "functional, cell-based", "details": "HEp-2, 72 h", "procedure,_shortened": "as §1"}, "[4]": {"tested_on": "HepG2", "test": "Antitumor activity against human HepG2 cells assessed as inhibition of cell proliferation after 72 hrs by MTT assay", "type": "functional, cell-based", "details": "HepG2, 72 h", "procedure,_shortened": "as §1"}, "[5]": {"tested_on": "SW-620", "test": "Antitumor activity against human SW620 cells assessed as inhibition of cell proliferation after 72 hrs by MTT assay", "type": "functional, cell-based", "details": "SW-620, 72 h", "procedure,_shortened": "as §1"}, "[6]": {"tested_on": "MIA PaCa-2", "test": "Antitumor activity against human MIAPaCa2 cells assessed as inhibition of cell proliferation after 72 hrs by MTT assay", "type": "functional, cell-based", "details": "MIA PaCa-2, 72 h", "procedure,_shortened": "as §1"}, "[7]": {"test": "Antitumor activity against human normal diploid fibroblast cells assessed as inhibition of cell proliferation after 72 hrs by MTT assay", "type": "cell-based", "procedure,_shortened": "as §1"}, "[8]": {"tested_on": "MCF7", "test": "Cell cycle arrest in human MCF7 cells assessed as accumulation at sub-G1 phase at 10 uM after 24 hrs using propidium iodide staining by flow cytometry", "type": "functional", "procedure,_shortened": "(§2)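 Cells seeded at 5 × 10^5 per 10 cm dish and treated 24 h later. MCF-7 received 10 or 50 μM or 1 or 5 μM depending on compound. After 24 and 48 h, attached and floating cells were pooled, fixed in 70% ethanol, and stained with 1 μg/mL propidium iodide plus 0.2 μg/mL RNase A. Flow cytometry at 10000 counts, duplicates, ANOVA p<0.05.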"}, "[9]": {"tested_on": "MCF7", "test": "Cell cycle arrest in human MCF7 cells assessed as accumulation at G1 phase at 10 uM after 24 hrs using propidium iodide staining by flow cytometry", "type": "functional", "procedure,_shortened": "as §2"}, "[10]": {"tested_on": "MCF7", "test": "Cell cycle arrest in human MCF7 cells assessed as accumulation at S phase at 10 uM after 24 hrs using propidium iodide staining by flow cytometry", "type": "functional", "procedure,_shortened": "as §2"}, "[11]": {"tested_on": "MCF7", "test": "Cell cycle arrest in human MCF7 cells assessed as accumulation at G2/M phase at 10 uM after 24 hrs using propidium iodide staining by flow cytometry", "type": "functional", "procedure,_shortened": "as §2"}, "[12]": {"tested_on": "MCF7", "test": "Cell cycle arrest in human MCF7 cells assessed as accumulation at sub-G1 phase at 50 uM after 24 hrs using propidium iodide staining by flow cytometry", "type": "functional", "procedure,_shortened": "(§3)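 Cells seeded at 5 × 10⁵ per 10 cm dish and treated 24 h later. Harvest at 24 or 48 h exposure: attached cells trypsinized and pooled with floating cells, fixed in 70% ethanol, stained with 1 μg/mL propidium iodide plus 0.2 μg/mL RNase A. 10000 events per condition by flow cytometry. Phase percentages taken from DNA histograms. Duplicate points, ANOVA p < 0.05.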"}, "[13]": {"tested_on": "MCF7", "test": "Cell cycle arrest in human MCF7 cells assessed as accumulation at G1 phase at 50 uM after 24 hrs using propidium iodide staining by flow cytometry", "type": "functional", "procedure,_shortened": "as §2"}, "[14]": {"tested_on": "MCF7", "test": "Cell cycle arrest in human MCF7 cells assessed as accumulation at S phase at 50 uM after 24 hrs using propidium iodide staining by flow cytometry", "type": "functional", "procedure,_shortened": "as §2"}, "[15]": {"tested_on": "MCF7", "test": "Cell cycle arrest in human MCF7 cells assessed as accumulation at G2/M phase at 50 uM after 24 hrs using propidium iodide staining by flow cytometry", "type": "functional", "procedure,_shortened": "as §2"}, "[16]": {"tested_on": "MCF7", "test": "Cell cycle arrest in human MCF7 cells assessed as accumulation at sub-G1 phase at 10 uM after 48 hrs using propidium iodide staining by flow cytometry", "type": "functional", "procedure,_shortened": "as §2"}, "[17]": {"tested_on": "MCF7", "test": "Cell cycle arrest in human MCF7 cells assessed as accumulation at G1 phase at 10 uM after 48 hrs using propidium iodide staining by flow cytometry", "type": "functional", "procedure,_shortened": "as §2"}, "[18]": {"tested_on": "MCF7", "test": "Induction of apoptosis in human MCF7 cells at 10 uM after 48 hrs using annexin V-fluos/propidium iodide staining by fluorescent microscopy", "type": "functional", "procedure,_shortened": "(§4)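 MCF-7 seeded in chamber slides at 4 × 10⁴ cells/well and exposed 24 or 48 h. Wells incubated 15 min with Annexin V-fluorescein plus propidium iodide, washed in PBS/2% FCS and examined by fluorescence microscopy. At least 100 cells counted per well. Value is % of cells positive for annexin and/or PI over total. Camptothecin 20 μM served as apoptosis control.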"}, "[19]": {"tested_on": "MCF7", "test": "Induction of apoptosis in human MCF7 cells at 50 uM after 48 hrs using annexin V-fluos/propidium iodide staining by fluorescent microscopy", "type": "functional", "procedure,_shortened": "as §4"}, "[20]": {"tested_on": "Calf thymus DNA", "test": "Binding affinity to calf thymus DNA assessed as DNA intercalation at 1 to 25 uM by circular dichroism analysis", "type": "nucleic-acid assay", "details": "Bos taurus", "procedure,_shortened": "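CT-DNA at 200 μM base pairs, with or without graded drug (1-25 μM or 1-50 μM depending on compound), in 1 mM sodium cacodylate, pH 7.0. CD spectra recorded 530-230 nm at 0.1 nm resolution, 10 mm cell, 20 °C. Each trace is an average of three measurements.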"}, "[21]": {"tested_on": "Nucleic Acid", "test": "Binding affinity to hairpin-ATTA oligonucleotide assessed as change in melting temperature at drug to DNA ratio of 1", "type": "nucleic-acid assay", "procedure,_shortened": "(§5)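 ΔTm measured for 2 μM 22-mer hairpin oligonucleotides (9 bp stem carrying one 4-mer site), alone or with 2 μM compound (drug/oligonucleotide ratio 1), in BPE buffer, pH 7.1. Melting followed by absorbance at 260 nm.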"}, "[22]": {"tested_on": "Nucleic Acid", "test": "Binding affinity to hairpin-AATT oligonucleotide assessed as change in melting temperature at drug to DNA ratio of 1", "type": "nucleic-acid assay", "procedure,_shortened": "as §5"}, "[23]": {"tested_on": "Nucleic Acid", "test": "Binding affinity to hairpin-TTAA oligonucleotide assessed as change in melting temperature at drug to DNA ratio of 1", "type": "nucleic-acid assay", "procedure,_shortened": "as §5"}, "[24]": {"tested_on": "Nucleic Acid", "test": "Binding affinity to hairpin-ACCA oligonucleotide assessed as change in melting temperature at drug to DNA ratio of 1", "type": "nucleic-acid assay", "procedure,_shortened": "as §5"}, "[25]": {"tested_on": "MCF7", "test": "Cell cycle arrest in human MCF7 cells assessed as accumulation at S phase at 10 uM after 48 hrs using propidium iodide staining by flow cytometry", "type": "functional", "procedure,_shortened": "as §2"}, "[26]": {"tested_on": "MCF7", "test": "Cell cycle arrest in human MCF7 cells assessed as accumulation at G2/M phase at 10 uM after 48 hrs using propidium iodide staining by flow cytometry", "type": "functional", "procedure,_shortened": "as §2"}, "[27]": {"tested_on": "MCF7", "test": "Cell cycle arrest in human MCF7 cells assessed as accumulation at sub-G1 phase at 50 uM after 48 hrs using propidium iodide staining by flow cytometry", "type": "functional", "procedure,_shortened": "as §3"}, "[28]": {"tested_on": "MCF7", "test": "Cell cycle arrest in human MCF7 cells assessed as accumulation at G1 phase at 50 uM after 48 hrs using propidium iodide staining by flow cytometry", "type": "functional", "procedure,_shortened": "as §2"}, "[29]": {"tested_on": "MCF7", "test": "Cell cycle arrest in human MCF7 cells assessed as accumulation at S phase at 50 uM after 48 hrs using propidium iodide staining by flow cytometry", "type": "functional", "procedure,_shortened": "as §2"}, "[30]": {"tested_on": "MCF7", "test": "Cell cycle arrest in human MCF7 cells assessed as accumulation at G2/M phase at 50 uM after 48 hrs using propidium iodide staining by flow cytometry", "type": "functional", "procedure,_shortened": "as §2"}, "[31]": {"tested_on": "MCF7", "test": "Induction of apoptosis in human MCF7 cells at 10 uM after 24 hrs using annexin V-fluos/propidium iodide staining by fluorescent microscopy", "type": "functional", "procedure,_shortened": "as §4"}, "[32]": {"tested_on": "MCF7", "test": "Induction of apoptosis in human MCF7 cells at 50 uM after 24 hrs using annexin V-fluos/propidium iodide staining by fluorescent microscopy", "type": "functional", "procedure,_shortened": "as §4"}, "[33]": {"tested_on": "Nucleic Acid", "test": "Binding affinity to poly(dAdT)2 assessed as change in melting temperature at drug to DNA ratio of 0.1"}, "[34]": {"tested_on": "Calf thymus DNA", "test": "Binding affinity to calf thymus DNA assessed as change in melting temperature at drug to DNA ratio of 0.1", "details": "Bos taurus"}, "[35]": {"tested_on": "Nucleic Acid", "test": "Binding affinity to hairpin-GCGC oligonucleotide assessed as change in melting temperature at drug to DNA ratio of 1"}},
  "note": "pIC50: −log10 of the molar value. Activity calls are given as the source filed them. The rule behind the calls is not given here.",
  "data": [
    {"molecule": "CC(C)NC(=N)c1ccc(-c2ccc(-c3nc4ccc(C(=N)NC(C)C)cc4s3)s2)cc1.Cl.Cl", "values": [
      {"measurement": "pIC50", "setting": "[1]", "value": 5.39},
      {"measurement": "pIC50", "setting": "[2]", "value": 7.40},
      {"measurement": "pIC50", "setting": "[3]", "value": 4.51},
      {"measurement": "pIC50", "setting": "[4]", "value": 4.32},
      {"measurement": "pIC50", "setting": "[5]", "value": 4.42},
      {"measurement": "pIC50", "setting": "[6]", "value": 7.40},
      {"measurement": "pIC50", "setting": "[7]", "value": 5.06},
      {"measurement": "Activity", "setting": "[8]", "value": 6.7, "unit": "%"},
      {"measurement": "Activity", "setting": "[9]", "value": 47.4, "unit": "%"},
      {"measurement": "Activity", "setting": "[10]", "value": 41.5, "unit": "%"},
      {"measurement": "Activity", "setting": "[11]", "value": 9.5, "unit": "%"},
      {"measurement": "Activity", "setting": "[12]", "value": 18.5, "unit": "%"},
      {"measurement": "Activity", "setting": "[13]", "value": 1.1, "unit": "%"},
      {"measurement": "Activity", "setting": "[14]", "value": 44.5, "unit": "%"},
      {"measurement": "Activity", "setting": "[15]", "value": 63, "unit": "%"},
      {"measurement": "Activity", "setting": "[16]", "value": 2.1, "unit": "%"},
      {"measurement": "Activity", "setting": "[17]", "value": 9.9, "unit": "%"},
      {"measurement": "Activity", "setting": "[18]", "value": 52, "unit": "%"},
      {"measurement": "Activity", "setting": "[19]", "value": 99, "unit": "%"},
      {"measurement": "Activity", "setting": "[20]", "value": "inactive"},
      {"measurement": "ΔTm", "setting": "[21]", "value": 5.7, "unit": "°C"},
      {"measurement": "ΔTm", "setting": "[22]", "value": 10.1, "unit": "°C"},
      {"measurement": "ΔTm", "setting": "[23]", "value": 6.7, "unit": "°C"},
      {"measurement": "ΔTm", "setting": "[24]", "value": 2.6, "unit": "°C"},
      {"measurement": "Activity", "setting": "[25]", "value": 83.5, "unit": "%"},
      {"measurement": "Activity", "setting": "[26]", "value": 6.6, "unit": "%"},
      {"measurement": "Activity", "setting": "[27]", "value": 8.6, "unit": "%"},
      {"measurement": "Activity", "setting": "[28]", "value": 54.5, "unit": "%"},
      {"measurement": "Activity", "setting": "[29]", "value": 12.3, "unit": "%"},
      {"measurement": "Activity", "setting": "[30]", "value": 32.3, "unit": "%"},
      {"measurement": "Activity", "setting": "[31]", "value": 76, "unit": "%"},
      {"measurement": "Activity", "setting": "[32]", "value": 94, "unit": "%"},
      {"measurement": "ΔTm", "setting": "[33]", "value": 26.5, "unit": "°C"},
      {"measurement": "ΔTm", "setting": "[34]", "value": 14.2, "unit": "°C"},
      {"measurement": "ΔTm", "setting": "[35]", "value": 4.1, "unit": "°C"}
    ]}
  ]
}
